Results on nine compounds are retold here after ChEMBL document CHEMBL1165878, “First biological evaluation of developed 3-benzyloxyfluorenes as novel class of MDR modulators” (Eur J Med Chem, 2010).

A short description of series [1]: Lipophilicity, log P of the compound. It counts as physicochemical. The following applies: octanol/water.
Series [2] concerns the target T1, ATP-dependent translocase ABCB1 (Homo sapiens, UniProt P08183). The series can be described thus: Inhibition of ABCB1 efflux pump-mediated rhodamine 123 uptake expressed in mouse L5178Y cells assessed as fluorescence activity ratio at 1 uM. It counts as cell-based.
Series [3] deals with T1, ATP-dependent translocase ABCB1. Briefly: Inhibition of ABCB1 efflux pump-mediated rhodamine 123 uptake expressed in mouse L5178Y cells assessed as fluorescence activity ratio at 10 uM. Type of series: cell-based. The method, boiled down: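 Mouse T lymphoma L5178Y parental line and an mdr1-retrovirally transfected subline overexpressing only ABCB1, grown in McCoy's 5A with 10% heat-inactivated horse serum and 2 mM glutamine. Rhodamine 123 uptake measured by flow cytometry, 1 ×10⁴ cells each, after resuspension in PBS. FAR = fluorescence of treated ABCB1 subline over parental line, each corrected to untreated control; mean of two determinations.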

T1 sequence (P08183 whole entry): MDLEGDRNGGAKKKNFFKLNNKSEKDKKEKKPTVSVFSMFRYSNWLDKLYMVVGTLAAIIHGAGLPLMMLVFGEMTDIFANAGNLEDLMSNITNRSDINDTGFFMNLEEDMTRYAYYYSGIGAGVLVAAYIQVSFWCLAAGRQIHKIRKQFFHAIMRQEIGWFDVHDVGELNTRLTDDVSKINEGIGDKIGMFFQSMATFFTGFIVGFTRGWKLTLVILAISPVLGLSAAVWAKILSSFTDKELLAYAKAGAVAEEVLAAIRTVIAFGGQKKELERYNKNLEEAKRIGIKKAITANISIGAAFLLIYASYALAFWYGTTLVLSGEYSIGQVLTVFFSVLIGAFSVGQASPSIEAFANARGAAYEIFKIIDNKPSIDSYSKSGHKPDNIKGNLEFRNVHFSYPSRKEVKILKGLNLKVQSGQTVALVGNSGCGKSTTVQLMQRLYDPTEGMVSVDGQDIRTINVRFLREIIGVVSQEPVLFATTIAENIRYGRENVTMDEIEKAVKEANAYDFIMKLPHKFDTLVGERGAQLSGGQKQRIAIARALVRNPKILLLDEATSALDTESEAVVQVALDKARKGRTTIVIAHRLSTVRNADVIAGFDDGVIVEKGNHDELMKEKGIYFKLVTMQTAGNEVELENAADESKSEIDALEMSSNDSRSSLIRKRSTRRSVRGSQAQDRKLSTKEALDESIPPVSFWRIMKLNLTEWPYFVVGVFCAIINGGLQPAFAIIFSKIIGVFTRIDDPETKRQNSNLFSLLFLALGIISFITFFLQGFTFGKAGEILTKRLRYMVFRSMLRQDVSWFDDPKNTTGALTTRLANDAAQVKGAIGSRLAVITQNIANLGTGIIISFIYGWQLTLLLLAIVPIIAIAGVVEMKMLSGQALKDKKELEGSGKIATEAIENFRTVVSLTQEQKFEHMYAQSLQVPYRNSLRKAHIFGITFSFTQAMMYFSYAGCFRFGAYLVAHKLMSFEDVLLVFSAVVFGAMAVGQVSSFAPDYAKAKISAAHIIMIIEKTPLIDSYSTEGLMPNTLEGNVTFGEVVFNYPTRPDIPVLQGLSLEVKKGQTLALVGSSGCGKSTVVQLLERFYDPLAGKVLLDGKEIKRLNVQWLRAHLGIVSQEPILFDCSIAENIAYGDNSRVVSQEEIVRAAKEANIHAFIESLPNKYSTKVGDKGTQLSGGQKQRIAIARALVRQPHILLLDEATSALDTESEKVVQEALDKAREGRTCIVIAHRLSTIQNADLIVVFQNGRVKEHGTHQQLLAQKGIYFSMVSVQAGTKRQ

Broadly, the logP is a log measure of how a compound divides between an organic and an aqueous phase. On to `Oc1ccc2oc3ncc(OCc4ccc(Cl)cc4)c(-c4ccc(Cl)cc4)c3c2c1`, for which, in series [1], the logP came to 6.59. Moreover, the values for the Ratio in series [2] and in series [3] were 1.11 and 5.92, respectively.

As for `Oc1ccc2oc3ncc(OCc4cccc(Cl)c4)c(-c4cccc(Cl)c4)c3c2c1`, the logP in series [1] worked out at 6.59. Moreover, the results for the Ratio in series [2] and in series [3] were 1 and 17.14, respectively.

As for `Oc1ccc2oc3ncc(OCc4ccc(Cl)cc4)c(-c4cccc(Cl)c4)c3c2c1`, the logP in series [1] was determined as 6.59. For the same compound, the values for the Ratio in series [2] and in series [3] were 1.81 and 2.61, respectively.

In the case of `Oc1ccc2oc3ncc(OCc4ccc(Cl)cc4)c(-c4ccccc4)c3c2c1`, in series [1], the lipophilicity (logP) was found to be 5.97. The Ratio was 1.23 in series [2] and 56.85 in series [3].

Take `Oc1ccc2oc3ncc(OCc4ccccc4)c(-c4ccc(Cl)cc4)c3c2c1`: the lipophilicity (logP) in series [1] is 5.97. The Ratio amounted to 3.04 in series [2] and 95.58 in series [3].

`Oc1ccc2oc3ncc(OCc4ccccc4)c(-c4cccc(Cl)c4)c3c2c1` returned a logP in series [1] of 5.97. The Ratio is on record as 1.35 in series [2] and 10.47 in series [3].

For `Oc1ccc2oc3ncc(OCc4cccc(Cl)c4)c(-c4ccccc4)c3c2c1`, the lipophilicity (logP) in series [1] came out at 5.97. Further, the Ratio in series [2] is recorded as 1.26; in series [3] it was 57.42.

`Oc1ccc2oc3ncc(OCc4ccccc4)c(-c4ccccc4)c3c2c1`: in series [1], the logP is 5.38. Besides, the Ratio in series [2] amounted to 1.75; in series [3], 34.49.

The compound `Oc1ccc2oc3ncc(OCc4cccc(Cl)c4)c(-c4ccc(Cl)cc4)c3c2c1` had a logP in series [1] of 6.59. The Ratio is given as 1.53 in series [2] and 21.48 in series [3].
